Test: Toxicity liver stage against HepG2, at 10uM
Format: cell-based
Design: test concentration 10 uM, cell line HepG2-A16-CD81EGFP
Details: human, HepG2-A16-CD81EGFP cells; read-out: INHIBITION
Procedure, shortened: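 Uninfected HepG2-A16-CD81EGFP cells, 3 × 10^3 per well, 1536-well, plated on prespotted compound at 10 μM final, parasite-free screening media added to match infected plates; puromycin 10 μM positive, DMSO 0.5% negative; run in parallel with 48 h PbLuc assay at 37 °C, 5% CO2; viability by CellTiter-Glo luminescence, normalized to controls.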

Compound	cytotoxicity at 10 µM
CCc1nnc2n1CCN(CCS(=O)(=O)c1ccccc1)C2	-11.6%
CCc1noc(CN2CCC(C(=O)Nc3cnn(CC)c3)CC2)n1	3.43%
CN(Cc1cccc2ncccc12)C(=O)CCn1ccc(=O)[nH]c1=O	-134%
Cc1cc(N2CCC(O)CC2)nc(C2CCCN2C)n1 (stereo unspecified)	-1.89%
CSc1ncccc1C(=O)Nc1ccc(Cn2ccccc2=O)cc1	2.77%
Cc1nc(CN2CCO[C@@H]3CC(COc4ccccn4)C[C@H]32)cs1 (stereo partly specified)	8.57%
CC(C)Cc1cn(C2CCN(C(C)CC3CC3)CC2)nn1 (stereo unspecified)	-2.9%
Cc1nnc(NCC2(c3ccccc3)CC2)c(C#N)c1C	3.51%
O=C1Nc2ccccc2CC12CCN(CCO)C2 (stereo unspecified)	6.62%
CC(C)c1nc2n(n1)CC(NCc1nc(-c3ccsc3)no1)CC2 (stereo unspecified)	-5.39%
Nc1nnc(CCNC(=O)c2cccc(C3CCCNC3)c2)s1 (stereo unspecified)	2.9%
CC(Cn1cccn1)NC(=O)C1=Cc2ccccc2OC1 (stereo unspecified)	2.86%
CC(=O)NCCC(=O)NCc1cc(Br)ccc1OC(F)F	-6.47%
COc1cc2nc(NCc3ccc(C)nc3)nc(N)c2cc1OC	2.94%
CC(=O)N1CC[C@@H]2CN(Cc3ccncc3)S(=O)(=O)[C@@H]2CC1	5.07%
COc1ccc(CN(C)c2nccc(-c3cn(C)nc3C)n2)cc1	13.6%
COC(=O)c1ccc(N2CCN(C(=O)c3cnc(C)cn3)C(C)C2)cc1 (stereo unspecified)	3.09%
O=C(Nc1ccc(Cl)cn1)c1nn(C2CCS(=O)(=O)C2)c2c1CCCC2 (stereo unspecified)	1.61%
OCc1nnn2c1CN(Cc1cccnc1)CCC2	10.1%
CCN(CC(=O)NC(C)C)C(=O)c1ccc(-c2ccsc2)nc1C	-0.908%
O=S(=O)(c1cccnc1)N1CCCCC1CCN1CCOCC1 (stereo unspecified)	-3.03%
c1cc(CN2C[C@H](OCC3CCOCC3)[C@H]3COC[C@H]32)cs1	9.86%
Cc1cnc(NC(=O)CSC2CCc3ccccc3NC2=O)s1 (stereo unspecified)	-2.34%

Compound	cytotoxicity at 10 µM
CCc1nccn1-c1cccc(C2CCCN(C3CCCCC3)C2)n1 (stereo unspecified)	-5.08%
Cc1cnc(C)c(N2CCCC(C/C=C/c3ccccc3)(C(=O)O)C2)n1 (stereo unspecified)	9.42%
CC(C)C(=O)N1CCCC(Cc2cccnc2)C1 (stereo unspecified)	-1.55%
CC(C)(C)c1cc(C[C@H]2CNCC[C@H]2CC(=O)NCc2cccs2)no1	-2.28%
Cc1cc(C)n(CC(=O)N2CCC(c3nc(C)no3)CC2)n1	1.2%
CC1CCCN(CCCNC(=O)c2cn(C)nc2-c2cccnc2)C1 (stereo unspecified)	-3.24%
Cc1cnn(-c2ccc(C(=O)N3CCN(C)CC3C)cc2)c1 (stereo unspecified)	5.16%
N#Cc1ccc(F)c(CNC(=O)NCCC(=O)NC2CCCC2)c1	-5.95%
Cc1c[nH]nc1C1CCCCN1C(=O)Cn1cc(Cl)cn1 (stereo unspecified)	4.11%
CCCN1CCc2c(C(=O)N(C)Cc3ccccn3)nn(C)c2C1	-1.92%
Cn1c(C2CC2)nc2cc(NC(=O)C3CCOC3)ccc21 (stereo unspecified)	3.09%
CC(NCc1ccc(OCC(N)=O)cc1)c1ccc(Cl)cc1 (stereo unspecified)	11.2%
CCCN(CC1CC1)C(=O)Cn1ccccc1=O	9.09%
Cc1ccc(CN2CC[C@H]3OCC[C@@H](C(=O)NC4CC4)[C@@H]3C2)o1	5.81%
CN1CCC(N(C)CCC(=O)N2CCN(Cc3cccc(F)c3)CC2)C1 (stereo unspecified)	-3.41%
COc1cccc(C2CCCN2C(=O)c2ccc(=O)n(C)c2)c1 (stereo unspecified)	-1.72%
COCCc1noc(-c2ccc(-c3cc[nH]n3)nc2)n1	-2.79%
CN(Cc1ccsc1)C(=O)Nc1cccnc1N1CCCC1	-4.37%
Cc1ccc(C)c(OCC(O)Cn2ncc3cnn(C)c(=O)c32)c1 (stereo unspecified)	4.45%
c1cncc(OCc2noc3c2CN(Cc2ccco2)CC3)c1	1.71%
CCOCC1CN(c2ccc(C)nn2)Cc2cnn(CC)c21 (stereo unspecified)	9.41%
Cc1cnc(C(=O)N2CCCC(n3cncn3)C2)cn1 (stereo unspecified)	-2.97%
CC(Cn1cccn1)NC(=O)NCc1ccoc1 (stereo unspecified)	8.59%

Compound	cytotoxicity at 10 µM
CC(C)c1cc(C(=O)N2C[C@@H]3CC[C@H]2CN(Cc2cccnc2)C3)no1	2.55%
O=C(C1CCOC1)N1CCC2(CC1)CN(Cc1nccs1)CCO2 (stereo unspecified)	-75%
CNC(=O)CN1CCOC(c2cccc(N)n2)C1 (stereo unspecified)	-5.22%
O=C([C@H]1CCCO1)N1CC[C@H](O)[C@@H]1Cc1ccncc1	6.38%
CCC(=O)N1CCCC(Cn2cc(-c3ccc(F)cc3)nn2)C1 (stereo unspecified)	2.89%
COCCCN(C)c1nc(-c2ccncc2)nc2c1CCN(C(C)=O)C2	-1.16%
COc1cc(F)c(C(=O)N2C[C@@H](CN(C)CCO)[C@@H](CO)C2)c(F)c1	-1.53%
O=C(c1ccccc1-c1nc[nH]n1)N1CCOC(C(F)(F)F)C1 (stereo unspecified)	-0.359%
CC(C)N1CCN(C(=O)C(C)n2cncn2)CC1 (stereo unspecified)	0.724%
CN1CCCc2c1nc1c(c2N)CCC1	10.2%
O=C1CCCN1c1cccc(CNCc2nc(C3CC3)no2)c1	-7.11%
CC(C)(C)c1cc(NC(=O)CN2CCCC2Cn2cccn2)on1 (stereo unspecified)	-15.3%
Cc1csc(N2CCN(Cc3cnc4c(c3)c(C)nn4C)CC2)n1	-0.54%
COc1nc2c(cc1C(=O)N1CCCOC(CN3CCCC3)C1)CCC2 (stereo unspecified)	-48.8%
CC(NCc1ccc(C(N)=O)cc1)c1ccc(Cl)c(Cl)c1 (stereo unspecified)	8.8%
Fc1ccccc1-c1nc(CNCCn2cccn2)cs1	-9.53%
O=C(Cc1ccncc1)N1C[C@H]2CC[C@@H](C1)N(Cc1ccccc1)C2=O	5.79%
CN(Cc1ccc(CCC(C)(C)O)cc1)Cc1cccnc1	15%
CC(C)NC(=O)c1ccc2c(c1)nc1n2CCN(Cc2ccco2)C1	8.16%
Cn1cc(C(=O)NCc2cn3c(n2)CN(CC2CCOCC2)CC3)cn1	-12.9%
O=C(Nc1cccn(Cc2ccccc2)c1=O)c1ccncc1F	14.8%
Cc1nc2cc(-c3nccn3C)nn2c(N2CCCC2)c1C	4.53%
CCC(CC)c1nnc(NC(=O)N2CCCC(NC(C)=O)C2)s1 (stereo unspecified)	5.9%

Compound	cytotoxicity at 10 µM
COCCN(CCOC)C(=O)c1c[nH]nc1-c1cccc(F)c1	-0.25%
CC(C)(C)C(=O)N1CCC(c2nc(O)cc(-c3ccccn3)n2)CC1	-1.13%
CCS(=O)(=O)NCCNCc1cc(F)ccc1Br	1.58%
O=C(NC1CCS(=O)(=O)C1)c1ccc(-c2ccc(F)cc2)s1 (stereo unspecified)	-2.32%
Cc1ccc(CN2CCCC3(CCN(Cc4ccc(C)o4)C3)C2)o1 (stereo unspecified)	-107%
CCc1nc(CN2CCCN(C(=O)CC(F)(F)F)CC2)cs1	-18.9%
Cn1c2c(ccc1=O)CCN(Cc1ccoc1)CC2	-153%
Cc1oc(-c2ccoc2)nc1CN1CCCCC1CCn1cccn1 (stereo unspecified)	-3.65%
Cc1cc(=O)c2ccccc2n1CC1CCCN(C)C1 (stereo unspecified)	-5.82%
CC(C)OCCOCC(O)CN(C)C(=O)Nc1ccc(F)cc1Cl (stereo unspecified)	10.7%
COc1c(CNCc2cccnc2OC(C)C)c(C(C)C)nn1C	11.1%
CC(C)S(=O)(=O)N1CCC(c2cc3n(n2)[C@@H](C(F)(F)F)C[C@@H](C)N3)CC1	-13.5%
CC(=O)N1CCc2c(nc(N(C)C)nc2NCCCn2ccnc2C)C1	-7.42%
Cc1cc(C2CCCN(C(=O)COc3cc(C)on3)C2)n[nH]1 (stereo unspecified)	-3.87%
CC(CNC(=O)c1cccnc1)Oc1ccc(F)cc1 (stereo unspecified)	-6.98%
CN(Cc1ccccc1)CC(O)Cn1cnc2ccc(Br)cc2c1=O (stereo unspecified)	-9.04%
N#Cc1cccc(S(=O)(=O)NC(=O)COc2ccc3c(c2)CCC3)c1	1.33%
Cc1cc(C(=O)N2CCCC2Cn2nc(C)cc2C)on1 (stereo unspecified)	-8.21%
O=C(NCC1CCC2(CC1)OCCO2)c1cccc(-n2cccn2)c1	0.477%
COC(=O)c1sccc1S(=O)(=O)N1CCC(Oc2ncccc2Cl)CC1	-16.8%
Cc1ccc2[nH]c(CN3CC[C@@H](N4CCN(C)CC4)[C@H](O)C3)c(C)c2c1	-7.34%
c1ccc(CN2C[C@H]3CCC[C@@]3(COCC3CCOCC3)C2)nc1	1.49%
CCn1ccc(NC(=O)c2cc(C)on2)n1	-2.23%

Compound	cytotoxicity at 10 µM
CN1CCN(CC(NCc2ccc(F)cc2)c2ccccc2)CC1 (stereo unspecified)	-15.7%
CCCS(=O)(=O)N1CC[C@H]2OCC[C@@]2(c2nnc(C)o2)C1	8.43%
O=C(c1cc[nH]n1)N1CC[C@@H]2CN(Cc3cccnc3)S(=O)(=O)[C@@H]2CC1	12.7%
Cn1cc(C(=O)N2CCOc3ccccc32)ccc1=O	13%
Cc1cc(C)n(CC(C)NC(=O)c2cc(CN3CCC(O)CC3)on2)n1 (stereo unspecified)	0.873%
CCc1ccsc1C(=O)NCCn1nc2ccccn2c1=O	-12.2%
COCC(=O)N1CCCN(C(=O)C2Cc3ccccc3CN2C)CC1 (stereo unspecified)	4.28%
CO[C@@H]1CCN(S(=O)(=O)c2cn(C)cn2)[C@H]1Cc1ccccc1	7.13%
Cc1cc(CN(C)CC2CCCN(CCc3ccc(Cl)cc3)C2)[nH]n1 (stereo unspecified)	-12.5%
Cc1nc(N2CCCC2)ncc1-c1cc(O)n2ncnc2n1	10.6%
CCn1ncc(S(=O)(=O)N[C@@H]2CCC[C@@H](n3ccnc3)[C@@H]2O)c1C	1.18%
CCCN1CCC(Cc2nn3c(C(C)C)nnc3s2)CC1	-6.17%
Cc1nn(C)c(Cl)c1C1CCCN1C(=O)c1cnc[nH]1 (stereo unspecified)	-2.11%
CCc1c(C(=O)NCC(=O)OCC2CC2)cnn1-c1ccc(C)cc1	-3.81%
Cc1nnc(CN(C)CCCOc2ccc(Cl)cc2)o1	-1.69%
Cc1ccc(S(=O)(=O)Nc2ccc(=O)n(C)c2)cc1	1.07%
COCC1CN(C(=O)Cc2cccs2)Cc2nnn(C)c21 (stereo unspecified)	4.99%
COc1ccc(C)cc1C(C)NC(=O)Cn1ccc(=O)n(C)c1=O (stereo unspecified)	-1.59%
COCCN1CCCC(C)(c2cc(O)[nH]n2)C1 (stereo unspecified)	10.8%

— ChEMBL document CHEMBL4513216, “Probing the Open Global Health Chemical Diversity Library for Multistage-Active Starting Points for Next-Generation Antimalarials” (ACS Infect Dis, 2020)
